Source: ChEMBL document CHEMBL2010704 (J Med Chem, 2012)
Active and inactive are the calls of the source. The rule behind the calls is not given here.

Experiments:
[1] = target: T1, Broad substrate specificity ATP-binding cassette transporter ABCG2 (Homo sapiens, UniProt Q9UNQ0); experiment: Inhibition of ABCG2-mediated mitoxantrone efflux in HEK293 cells by flow cytometry; type: cell-based
T1 sequence (Q9UNQ0 whole entry): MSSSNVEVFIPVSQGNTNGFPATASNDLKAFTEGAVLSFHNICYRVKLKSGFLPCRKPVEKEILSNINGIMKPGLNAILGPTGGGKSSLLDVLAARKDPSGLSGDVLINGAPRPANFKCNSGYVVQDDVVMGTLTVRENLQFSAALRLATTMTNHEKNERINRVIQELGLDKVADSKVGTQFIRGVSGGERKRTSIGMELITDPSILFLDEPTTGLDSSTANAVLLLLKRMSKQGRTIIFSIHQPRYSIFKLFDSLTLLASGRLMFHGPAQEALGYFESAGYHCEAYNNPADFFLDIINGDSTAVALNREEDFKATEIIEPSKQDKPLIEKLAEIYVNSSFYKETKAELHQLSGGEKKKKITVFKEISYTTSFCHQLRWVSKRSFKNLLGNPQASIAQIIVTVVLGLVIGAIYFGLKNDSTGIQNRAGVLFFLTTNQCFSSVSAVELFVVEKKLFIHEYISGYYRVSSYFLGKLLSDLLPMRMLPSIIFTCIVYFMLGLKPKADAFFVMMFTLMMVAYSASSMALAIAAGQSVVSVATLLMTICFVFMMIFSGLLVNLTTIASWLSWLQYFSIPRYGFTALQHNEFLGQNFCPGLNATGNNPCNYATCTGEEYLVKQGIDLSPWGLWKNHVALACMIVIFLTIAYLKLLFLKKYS
Procedure, shortened: (§1)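 HEK293-ABCG2 cells seeded at 1 × 10^5 cells/well and grown 48 h, then loaded with 5 μM mitoxantrone for 30 min at 37 °C with or without compound. Cells washed in PBS and trypsinized; intracellular fluorescence read by flow cytometry on at least 10,000 events.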

P-glycoprotein (ABCB1) [2] = target: T2, P-glycoprotein (ABCB1) (Homo sapiens, UniProt P08183); experiment: Inhibition of P-glycoprotein/ABCB1-mediated mitoxantrone efflux in HEK293 cells at 1 uM by flow cytometry relative to 5 uM of GF120918; type: cell-based; details: HEK293 cells with P-glycoprotein/ABCB1-mediated efflux, probe mitoxantrone
P-glycoprotein (ABCB1) [3] = target: T2, P-glycoprotein (ABCB1); experiment: Inhibition of P-glycoprotein/ABCB1-mediated mitoxantrone efflux in HEK293 cells at 5 uM by flow cytometry relative to 5 uM of GF120918; type: cell-based; details: HEK293 cells with P-glycoprotein/ABCB1-mediated efflux, probe mitoxantrone
MRP1 (ABCC1) = MRP1 (ABCC1) (Homo sapiens, UniProt P33527); experiment: Inhibition of MRP1/ABCC1-mediated calcein efflux in HEK293 cells at 1 uM by flow cytometry relative to untreated control; type: cell-based; details: HEK293 cells with MRP1/ABCC1-mediated efflux, probe calcein
[4] = Cytotoxicity against human HEK293 cells transfected with ABCG2 after 72 hrs by MTT assay; type: ADME, cell-based; details: read-out: IG50
Procedure, shortened: (§2)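 HEK293-ABCG2 cells (DMEM high glucose, 10% FBS, 0.75 mg/mL G418) seeded at 1 × 10^4 cells/well, left overnight, then exposed to increasing compound concentrations (up to 100 μM) for 72 h at 37 °C, 5% CO2. Viability read by MTT colorimetric assay and expressed as % of control cells in medium with 0.1% DMSO (v/v).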

HEK293 [5] = experiment: Cytotoxicity against human HEK293 cells transfected with ABCG2 at 10 uM after 72 hrs by MTT assay; type: ADME, cell-based; details: hek293, 72 h; procedure, shortened: as §2
[6] = test system: P-glycoprotein 1 (Homo sapiens); experiment: Inhibition of P-glycoprotein/ABCB1-mediated mitoxantrone efflux in HEK293 cells at 5 uM by flow cytometry relative to untreated control; details: HEK293 cells with P-glycoprotein/ABCB1-mediated efflux, probe mitoxantrone
ABCG2 [7] = target: T3, ABCG2 (Homo sapiens, UniProt Q9UNQ0); experiment: Inhibition of ABCG2-mediated mitoxantrone efflux in HEK293 cells at 1 uM by flow cytometry relative to 5 uM of GF120918; type: cell-based; details: HEK293 cells with ABCG2-mediated efflux, probe mitoxantrone
T3 sequence (Q9UNQ0 whole entry): T1 sequence (Q9UNQ0 whole entry)
Procedure, shortened: as §1, with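 “events. […] IC50 from a concentration range; mean ± SD, n ≥ 3.” for “events.”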

ABCG2 [8] = target: T3, ABCG2; experiment: Inhibition of ABCG2-mediated mitoxantrone efflux in HEK293 cells at 5 uM by flow cytometry relative to 5 uM of GF120918; type: cell-based; details: HEK293 cells with ABCG2-mediated efflux, probe mitoxantrone
Procedure, shortened: as §1, with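 “events. […] IC50 from a concentration range; mean ± SD, n ≥ 3.” for “events.”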

ABCG2 [9] = experiment: Therapeutic index, ratio of GI50 for human HEK293 cells transfected with ABCG2 to IC50 for ABCG2-mediated mitoxantrone efflux in HEK293 cells; type: cell-based; details: HEK293 cells transfected with ABCG2, probe mitoxantrone
Procedure, shortened: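 Therapeutic index is IG50 for cytotoxicity (72-h MTT in HEK293-ABCG2 cells) divided by IC50 for inhibition of ABCG2-mediated mitoxantrone efflux measured by flow cytometry.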

[10] = target: T1, Broad substrate specificity ATP-binding cassette transporter ABCG2; experiment: Inhibition of ABCG2 expressed in human HEK293 assessed as potentiation of mitoxantrone-mediated cytotoxicity at 0.2 uM after 72 hrs by MTT assay relative to control; type: cell-based; details: hek293, 72 h
Procedure, shortened: (§3)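 Chemosensitization: HEK293-ABCG2 cells seeded at 1 × 10^4 cells/well, left overnight, then co-treated for 72 h at 37 °C, 5% CO2 with compound plus increasing mitoxantrone or SN-38 (0−0.5 μM). Viability measured by MTT and expressed as % of untreated control. Mean ± SD from at least three independent experiments, each in triplicate.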

HEK293 [11] = experiment: Drug metabolism in human HEK293 cells transfected with ABCG2 at 0.2 to 1 uM after 72 hrs; type: ADME, cell-based; details: hek293, 72 h
[12] = target: T1, Broad substrate specificity ATP-binding cassette transporter ABCG2; experiment: Inhibition of ABCG2 expressed in human HEK293 assessed as potentiation of SN-38-mediated cytotoxicity at 0.2 uM after 72 hrs by MTT assay relative to control; type: cell-based; details: hek293, 72 h; procedure, shortened: as §3
HEK293 [13] = experiment: Effect on ABCG2 expression in human HEK293 cells at 0.2 to 10 uM after 72 hrs by Western blotting analysis; type: functional, cell-based
HEK293 [14] = experiment: Drug uptake in human HEK293 cells transfected with ABCG2 after 30 mins by LC-ESI-MS/MS analysis relative to control; type: ADME, cell-based; details: hek293, 0.5 h
HEK293 [15] = experiment: Drug uptake in human HEK293 cells transfected with ABCG2 after 30 mins by LC-ESI-MS/MS analysis in presence of GF120918 relative to control; type: ADME, cell-based; details: hek293, 0.5 h
[16] = target: T1, Broad substrate specificity ATP-binding cassette transporter ABCG2; experiment: Noncompetitive inhibition of ABCG2 expressed in HEK293 cells in presence of mitoxantrone; type: cell-based
HEK293 [17] = experiment: Cytotoxicity against human control HEK293 cells assessed as cell death at 100 uM after 72 hrs by MTT assay; details: hek293, 72 h

MRP1 (ABCC1), sequence (P33527 whole entry): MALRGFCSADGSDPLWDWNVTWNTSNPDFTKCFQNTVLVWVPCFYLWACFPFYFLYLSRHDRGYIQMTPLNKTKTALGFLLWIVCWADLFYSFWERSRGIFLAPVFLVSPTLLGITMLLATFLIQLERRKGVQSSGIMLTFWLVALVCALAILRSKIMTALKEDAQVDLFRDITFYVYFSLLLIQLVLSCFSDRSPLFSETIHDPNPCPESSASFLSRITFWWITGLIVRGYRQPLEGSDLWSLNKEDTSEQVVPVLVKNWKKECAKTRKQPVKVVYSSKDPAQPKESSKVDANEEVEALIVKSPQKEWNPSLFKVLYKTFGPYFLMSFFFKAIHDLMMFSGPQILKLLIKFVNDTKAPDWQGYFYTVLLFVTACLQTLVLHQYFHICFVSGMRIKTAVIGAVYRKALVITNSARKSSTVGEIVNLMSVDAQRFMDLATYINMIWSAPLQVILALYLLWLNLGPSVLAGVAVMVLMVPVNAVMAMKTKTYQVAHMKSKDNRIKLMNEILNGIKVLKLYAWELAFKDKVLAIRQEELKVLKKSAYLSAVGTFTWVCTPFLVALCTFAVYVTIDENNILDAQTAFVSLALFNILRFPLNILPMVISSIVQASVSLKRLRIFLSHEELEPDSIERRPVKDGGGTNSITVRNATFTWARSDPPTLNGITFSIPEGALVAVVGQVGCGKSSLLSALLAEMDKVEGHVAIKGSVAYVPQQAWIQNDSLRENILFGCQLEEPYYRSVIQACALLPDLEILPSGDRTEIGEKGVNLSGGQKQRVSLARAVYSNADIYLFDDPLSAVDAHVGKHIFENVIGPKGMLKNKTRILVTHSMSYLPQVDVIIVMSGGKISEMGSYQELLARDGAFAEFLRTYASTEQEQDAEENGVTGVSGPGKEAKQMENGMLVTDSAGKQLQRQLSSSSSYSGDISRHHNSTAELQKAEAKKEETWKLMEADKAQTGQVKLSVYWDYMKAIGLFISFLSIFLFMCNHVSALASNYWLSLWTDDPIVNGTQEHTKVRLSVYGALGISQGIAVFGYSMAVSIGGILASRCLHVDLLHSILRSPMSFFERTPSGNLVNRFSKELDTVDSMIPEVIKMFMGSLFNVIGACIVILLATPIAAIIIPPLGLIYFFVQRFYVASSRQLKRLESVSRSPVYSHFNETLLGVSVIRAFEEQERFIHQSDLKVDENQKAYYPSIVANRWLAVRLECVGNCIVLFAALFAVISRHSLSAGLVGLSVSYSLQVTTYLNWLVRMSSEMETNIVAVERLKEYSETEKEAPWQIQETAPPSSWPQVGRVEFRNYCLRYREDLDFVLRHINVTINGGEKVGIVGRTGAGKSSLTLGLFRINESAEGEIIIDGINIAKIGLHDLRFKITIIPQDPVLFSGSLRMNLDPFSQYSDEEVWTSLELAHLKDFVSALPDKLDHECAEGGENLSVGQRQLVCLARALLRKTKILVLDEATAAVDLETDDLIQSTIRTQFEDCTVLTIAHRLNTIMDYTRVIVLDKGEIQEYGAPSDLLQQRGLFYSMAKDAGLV
T2 sequence (P08183 whole entry): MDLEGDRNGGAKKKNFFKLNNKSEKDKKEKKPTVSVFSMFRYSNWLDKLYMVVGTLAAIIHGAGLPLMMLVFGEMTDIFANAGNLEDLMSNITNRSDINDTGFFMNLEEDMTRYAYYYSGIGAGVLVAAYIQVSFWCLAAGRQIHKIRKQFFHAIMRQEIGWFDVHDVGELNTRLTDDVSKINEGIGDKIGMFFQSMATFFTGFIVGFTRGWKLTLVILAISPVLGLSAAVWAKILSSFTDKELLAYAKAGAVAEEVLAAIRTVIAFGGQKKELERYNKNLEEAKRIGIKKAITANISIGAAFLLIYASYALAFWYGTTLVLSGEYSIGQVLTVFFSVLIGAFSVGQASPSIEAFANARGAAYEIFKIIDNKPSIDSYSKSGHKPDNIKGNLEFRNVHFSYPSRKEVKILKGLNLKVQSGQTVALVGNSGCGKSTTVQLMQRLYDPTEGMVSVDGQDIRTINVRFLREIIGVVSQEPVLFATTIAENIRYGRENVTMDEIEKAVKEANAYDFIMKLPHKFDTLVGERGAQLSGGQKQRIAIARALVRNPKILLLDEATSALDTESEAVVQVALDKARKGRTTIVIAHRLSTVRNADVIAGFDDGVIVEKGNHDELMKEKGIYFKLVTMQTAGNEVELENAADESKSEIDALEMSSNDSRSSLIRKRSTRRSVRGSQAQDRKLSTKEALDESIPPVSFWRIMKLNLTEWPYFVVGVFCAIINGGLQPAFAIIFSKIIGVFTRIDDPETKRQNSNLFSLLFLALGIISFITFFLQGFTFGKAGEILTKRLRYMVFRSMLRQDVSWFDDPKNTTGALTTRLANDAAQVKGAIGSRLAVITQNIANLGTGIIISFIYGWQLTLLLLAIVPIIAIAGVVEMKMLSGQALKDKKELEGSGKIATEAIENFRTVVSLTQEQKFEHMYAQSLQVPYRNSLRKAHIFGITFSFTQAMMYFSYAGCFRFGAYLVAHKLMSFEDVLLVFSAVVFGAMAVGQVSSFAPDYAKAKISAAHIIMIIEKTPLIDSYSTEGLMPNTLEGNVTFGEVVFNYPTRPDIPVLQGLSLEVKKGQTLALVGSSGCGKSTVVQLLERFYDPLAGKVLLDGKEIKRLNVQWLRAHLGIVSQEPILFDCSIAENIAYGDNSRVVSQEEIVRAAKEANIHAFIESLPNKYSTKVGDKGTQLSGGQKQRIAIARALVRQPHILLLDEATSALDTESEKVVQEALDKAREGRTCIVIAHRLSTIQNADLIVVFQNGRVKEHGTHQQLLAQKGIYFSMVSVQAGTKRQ

Row | SMILES | IC50 [1] [nM] | inhibition at 1 µM (P-glycoprotein (ABCB1) [2]) [%] | inhibition at 5 µM (P-glycoprotein (ABCB1) [3]) [%] | inhibition at 1 µM (MRP1 (ABCC1)) [%] | inhibition at 5 µM [6] [%] | inhibition at 1 µM (ABCG2 [7]) [%] | inhibition at 5 µM (ABCG2 [8]) [%] | other results
1 | COc1ccc2[nH]cc(CCNC(=O)c3cc(=O)c4c(OCc5ccccc5)cccc4o3)c2c1 | 180 | -9.11 | -19.4 | 1.91 | 5.14 | – | – | GI50 at 72 h [4]: 35000 nM; Activity (HEK293 [5]): Non-toxic
2 | COc1ccc2[nH]cc(CCNC(=O)c3cc(=O)c4c(OCCc5ccccc5)cccc4o3)c2c1 | 160 | -14 | -14.8 | 2.36 | 5.12 | – | – | –
3 | O=C(c1cc(=O)c2c(OCc3ccccc3)cccc2o1)N1CCN(c2ccccc2)CC1 | – | – | – | – | – | 21.3 | 66.1 | –
4 | O=C(c1cc(=O)c2c(OCc3ccccc3)cccc2o1)N1CCN(Cc2ccccc2)CC1 | – | – | – | – | – | 16.5 | 48.3 | –
5 | CC(C)=CCc1c(O)cc2oc(-c3ccccc3)cc(=O)c2c1O | – | – | – | – | – | – | – | selectivity ratio (ABCG2 [9]): 40
6 | O=C(c1cc(=O)c2c(O)cccc2o1)N1CCN(c2ccccc2)CC1 | – | – | – | – | – | 5.5 | 9.8 | –
7 | COc1ccc2[nH]cc(CCNC(=O)c3cc(=O)c4c(OCc5ccc(C)cc5)cccc4o3)c2c1 | 200 | -4.29 | -21.9 | 1.13 | 3.09 | – | – | –
8 | COc1ccc2c3c([nH]c2c1)[C@H](CC(C)C)N1C(=O)[C@H](CCC(=O)OC(C)(C)C)NC(=O)[C@@H]1C3 | – | – | – | – | – | – | – | GI50 at 72 h [4]: 18000 nM
9 | COc1ccc(CCNC(=O)c2cc(=O)c3c(O)cccc3o2)cc1OC | – | -20.5 | -29 | 3.37 | 5.47 | 34.4 | 62.5 | –
10 | COc1ccc2[nH]cc(CCNC(=O)c3cc(=O)c4c(OCc5ccc(Br)cc5)cccc4o3)c2c1 | 110 | -1.75 | -16.1 | 2.58 | 2.86 | – | – | selectivity ratio (ABCG2 [9]): 2000; inhibition (INH) [10]: Active; Drug metabolism (HEK293 [11]): Not Active; inhibition (INH) [12]: Active; Activity (HEK293 [13]): inactive; Drug uptake (HEK293 [14]): Not Active; Drug uptake (HEK293 [15]): Not Active; inhibition (INH) [16]: Active; Activity (HEK293 [17]): < 25%
11 | COc1ccc(CCNC(=O)c2cc(=O)c3c(OCc4ccccc4)cccc3o2)cc1OC | – | -25.5 | -22.9 | 10.8 | – | – | – | GI50 at 72 h [4]: 60000 nM; Activity (HEK293 [5]): 35%; Activity (HEK293 [13]): inactive; Drug uptake (HEK293 [14]): Not Active; Drug uptake (HEK293 [15]): Not Active; inhibition (INH) [16]: Active
12 | COc1ccc(CCOc2cccc3oc(C(=O)O)cc(=O)c23)cc1OC | – | – | – | – | – | 6.1 | 26.7 | –
13 | O=C(c1cc(=O)c2c(OCc3ccccc3)cccc2o1)N1CCN(c2ccccn2)CC1 | – | – | – | – | – | 18.1 | 46.2 | –
14 | O=C(O)c1cc(=O)c2c(O)cccc2o1 | – | – | – | – | – | -1.2 | -2 | –
15 | COc1ccc(CCNC(=O)c2cc(=O)c3c(OCCc4ccc(OC)c(OC)c4)cccc3o2)cc1OC | 470 | -16.6 | -0.11 | 5.57 | 10.8 | – | – | –
